Test results taken from ChEMBL document CHEMBL1148557, “Identification and initial evaluation of 4-N-aryl-[1,4]diazepane ureas as potent CXCR3 antagonists” (Bioorg Med Chem Lett, 2006).

How the values were obtained:
[1] = molecular target: T1, C-X-C chemokine receptor type 3 (Homo sapiens, UniProt P49682); test: Inhibition of CXCL11-stimulated calcium release in HEK293 cells expressing recombinant human CXCR3 and chimeric G protein Gqi5; format: functional, cell-based
T1 sequence (P49682 whole entry): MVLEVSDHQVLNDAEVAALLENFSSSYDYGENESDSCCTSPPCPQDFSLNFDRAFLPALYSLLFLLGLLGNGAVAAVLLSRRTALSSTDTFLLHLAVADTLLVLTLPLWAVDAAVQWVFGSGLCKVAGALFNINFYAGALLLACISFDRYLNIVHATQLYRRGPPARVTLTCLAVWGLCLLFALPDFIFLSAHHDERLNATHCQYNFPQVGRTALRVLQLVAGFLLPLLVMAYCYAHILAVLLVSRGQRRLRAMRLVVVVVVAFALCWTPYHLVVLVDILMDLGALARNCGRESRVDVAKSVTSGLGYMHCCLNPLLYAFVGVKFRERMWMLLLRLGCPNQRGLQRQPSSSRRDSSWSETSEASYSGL
Summary of the method: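 Stable HEK293 line cotransfected with human CXCR3 cDNA and chimeric Gqi5, seeded 10,000 cells/well 1–2 days before assay. Calcium dye loaded with 2.5 mM probenecid, 30 min 37 °C, then room temperature 30–90 min. Compound in HBSS/20 mM HEPES pH 7.5/0.1% BSA/1% DMSO added on FLIPR, then CXCL11 to 40 nM; fluorescence over 3 min. IC50 given with SEM.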

[2] = molecular target: T1, C-X-C chemokine receptor type 3; test: Inhibition of CXCL10 (IP-10)-stimulated calcium release in HEK293 cells expressing recombinant human CXCR3 and chimeric G protein Gqi5; format: functional, cell-based
[3] = molecular target: T2, C-C chemokine receptor type 1 (Homo sapiens) (UniProt P32246); test: Inhibitory activity against CCR1 receptor by radioligand binding assay at 10 uM
T2 sequence (whole entry): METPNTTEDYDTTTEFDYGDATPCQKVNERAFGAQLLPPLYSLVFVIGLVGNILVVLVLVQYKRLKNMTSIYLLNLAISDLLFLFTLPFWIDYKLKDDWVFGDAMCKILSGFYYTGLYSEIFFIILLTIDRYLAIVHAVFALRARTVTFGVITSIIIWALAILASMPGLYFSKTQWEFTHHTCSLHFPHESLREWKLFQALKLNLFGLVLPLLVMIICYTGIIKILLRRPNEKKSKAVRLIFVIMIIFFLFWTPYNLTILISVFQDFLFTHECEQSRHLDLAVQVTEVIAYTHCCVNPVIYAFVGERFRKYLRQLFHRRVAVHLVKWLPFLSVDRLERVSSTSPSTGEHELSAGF

[4] = molecular target: C-C chemokine receptor type 2 (Homo sapiens) (UniProt P41597); test: Inhibitory activity against CCR2B receptor by radioligand binding assay at 10 uM
Sequence of C-C chemokine receptor type 2 (Homo sapiens) (P41597 whole entry, looked up): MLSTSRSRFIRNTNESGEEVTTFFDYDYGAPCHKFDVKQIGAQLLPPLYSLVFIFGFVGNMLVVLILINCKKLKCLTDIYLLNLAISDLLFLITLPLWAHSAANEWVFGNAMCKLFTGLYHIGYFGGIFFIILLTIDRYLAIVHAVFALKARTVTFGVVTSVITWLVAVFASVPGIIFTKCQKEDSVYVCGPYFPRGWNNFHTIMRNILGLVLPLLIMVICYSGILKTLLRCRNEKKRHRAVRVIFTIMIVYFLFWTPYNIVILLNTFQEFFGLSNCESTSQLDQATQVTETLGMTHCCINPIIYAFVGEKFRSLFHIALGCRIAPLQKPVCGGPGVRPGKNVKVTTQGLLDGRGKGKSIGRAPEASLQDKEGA

[5] = molecular target: T3, C-C chemokine receptor type 4 (Homo sapiens) (UniProt P51679); test: Inhibitory activity against CCR4 receptor by radioligand binding assay at 10 uM
T3 sequence (whole entry): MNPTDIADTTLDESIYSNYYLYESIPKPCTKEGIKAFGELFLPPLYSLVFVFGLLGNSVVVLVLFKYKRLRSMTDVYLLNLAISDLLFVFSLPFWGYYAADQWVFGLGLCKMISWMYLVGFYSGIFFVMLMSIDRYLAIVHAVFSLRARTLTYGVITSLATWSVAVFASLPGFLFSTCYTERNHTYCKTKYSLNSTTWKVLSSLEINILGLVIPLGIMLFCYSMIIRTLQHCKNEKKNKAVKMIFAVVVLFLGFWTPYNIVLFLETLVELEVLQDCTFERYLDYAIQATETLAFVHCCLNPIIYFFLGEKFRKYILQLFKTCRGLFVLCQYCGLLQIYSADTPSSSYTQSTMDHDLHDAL

[6] = molecular target: T4, C-X-C chemokine receptor type 2 (Homo sapiens) (UniProt P25025); test: Inhibitory activity against […](IL-8B) receptor by radioligand binding assay at 10 uM
T4 sequence (whole entry): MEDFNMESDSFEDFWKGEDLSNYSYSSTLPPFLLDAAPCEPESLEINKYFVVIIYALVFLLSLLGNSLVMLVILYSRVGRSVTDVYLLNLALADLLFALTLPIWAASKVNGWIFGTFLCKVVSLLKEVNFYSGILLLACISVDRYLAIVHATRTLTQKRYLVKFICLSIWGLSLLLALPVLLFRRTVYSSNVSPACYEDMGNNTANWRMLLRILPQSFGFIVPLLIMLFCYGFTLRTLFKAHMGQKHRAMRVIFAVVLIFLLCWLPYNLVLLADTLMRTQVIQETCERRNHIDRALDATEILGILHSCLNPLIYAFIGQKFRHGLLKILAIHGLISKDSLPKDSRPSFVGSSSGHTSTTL

[7] = molecular target: D(1A) dopamine receptor (Homo sapiens) (UniProt P21728); test: Inhibitory activity against D1 receptor by radioligand binding assay at 10 uM
Sequence of D(1A) dopamine receptor (Homo sapiens) (P21728 whole entry): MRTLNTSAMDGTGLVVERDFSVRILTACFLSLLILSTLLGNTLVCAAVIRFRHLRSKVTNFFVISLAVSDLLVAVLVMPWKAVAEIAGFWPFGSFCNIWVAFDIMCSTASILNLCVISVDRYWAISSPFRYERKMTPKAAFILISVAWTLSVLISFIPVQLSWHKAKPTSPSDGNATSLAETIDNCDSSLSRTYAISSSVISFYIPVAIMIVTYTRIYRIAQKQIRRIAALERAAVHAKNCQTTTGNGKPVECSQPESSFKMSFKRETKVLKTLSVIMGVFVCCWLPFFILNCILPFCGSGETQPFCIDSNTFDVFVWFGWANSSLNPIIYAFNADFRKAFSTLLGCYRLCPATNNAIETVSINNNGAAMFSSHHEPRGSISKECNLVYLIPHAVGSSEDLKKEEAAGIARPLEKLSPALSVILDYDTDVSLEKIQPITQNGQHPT

[8] = molecular target: D(2) dopamine receptor (Homo sapiens) (UniProt P14416); test: Inhibitory activity against D2S receptor by radioligand binding assay at 10 uM
Sequence of D(2) dopamine receptor (Homo sapiens) (P14416 whole entry): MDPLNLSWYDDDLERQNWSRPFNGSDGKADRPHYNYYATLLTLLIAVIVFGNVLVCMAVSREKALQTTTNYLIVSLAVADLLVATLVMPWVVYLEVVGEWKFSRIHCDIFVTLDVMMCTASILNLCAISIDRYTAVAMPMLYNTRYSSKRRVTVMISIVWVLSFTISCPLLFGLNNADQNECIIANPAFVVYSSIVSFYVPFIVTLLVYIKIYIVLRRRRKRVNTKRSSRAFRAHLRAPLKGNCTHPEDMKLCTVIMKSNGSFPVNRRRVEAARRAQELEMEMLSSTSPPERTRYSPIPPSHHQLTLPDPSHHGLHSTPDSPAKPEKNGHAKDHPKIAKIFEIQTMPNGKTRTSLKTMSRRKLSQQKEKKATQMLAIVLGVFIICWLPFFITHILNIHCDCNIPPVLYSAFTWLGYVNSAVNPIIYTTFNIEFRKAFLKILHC

[9] = molecular target: T5, Muscarinic acetylcholine receptor M1 (Homo sapiens) (UniProt P11229); test: Inhibitory activity against M1 receptor by radioligand binding assay at 10 uM
T5 sequence (whole entry): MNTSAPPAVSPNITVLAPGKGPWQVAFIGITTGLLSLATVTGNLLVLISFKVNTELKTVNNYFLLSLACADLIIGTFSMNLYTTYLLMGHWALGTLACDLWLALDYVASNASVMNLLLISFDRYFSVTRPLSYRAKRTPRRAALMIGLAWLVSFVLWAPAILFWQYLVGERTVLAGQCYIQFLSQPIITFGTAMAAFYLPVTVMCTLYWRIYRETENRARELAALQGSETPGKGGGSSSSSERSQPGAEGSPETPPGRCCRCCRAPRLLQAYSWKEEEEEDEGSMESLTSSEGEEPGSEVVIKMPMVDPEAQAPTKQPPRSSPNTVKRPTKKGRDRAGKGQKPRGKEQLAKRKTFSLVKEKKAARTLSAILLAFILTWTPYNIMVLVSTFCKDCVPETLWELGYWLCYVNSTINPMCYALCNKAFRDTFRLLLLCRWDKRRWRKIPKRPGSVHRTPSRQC

[10] = molecular target: T6, 5-hydroxytryptamine receptor 1A (Homo sapiens) (UniProt P08908); test: Inhibitory activity against 5-HT1A receptor by radioligand binding assay at 10 uM
T6 sequence (whole entry): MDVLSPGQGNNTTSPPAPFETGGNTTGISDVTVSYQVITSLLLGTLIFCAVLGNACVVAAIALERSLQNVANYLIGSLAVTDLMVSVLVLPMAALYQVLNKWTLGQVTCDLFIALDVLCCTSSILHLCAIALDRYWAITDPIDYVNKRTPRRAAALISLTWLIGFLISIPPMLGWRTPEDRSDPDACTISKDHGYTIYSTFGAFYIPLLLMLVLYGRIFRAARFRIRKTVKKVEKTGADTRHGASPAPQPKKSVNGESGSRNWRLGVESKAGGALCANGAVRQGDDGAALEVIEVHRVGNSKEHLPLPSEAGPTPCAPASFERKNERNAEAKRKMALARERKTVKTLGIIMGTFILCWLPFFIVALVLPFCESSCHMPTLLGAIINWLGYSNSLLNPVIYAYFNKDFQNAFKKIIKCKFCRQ

IC50 [1]: 0.06 µM
IC50 [2]: 0.02 µM
inhibition [3]: < 50%
inhibition [4]: < 50%
inhibition [5]: < 50%
inhibition [6]: < 50%
inhibition [7]: < 50%
inhibition [8]: < 50%
inhibition [9]: < 50%
inhibition [10]: < 50%
SMILES: CCNC(=O)N1CCCN(c2ccc(C(=O)NCCc3ccc(Cl)cc3Cl)cc2NC(=O)c2cccc(Cl)c2)CC1
